# NS3 helicase inh: inhibitors of Hepatitis C virus NS3 helicase; NS3 helicase DNA unwinding, Cy5 molecular beacon fluorescence; AID 1800; inhibition, % at 10.9 µM; 290,000 compounds, 0.56% hits;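 active means inhibition above the mean of all tested compounds plus 3 SD, set per campaign, cut at about 35% in these data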;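 further: 0% = DMSO wells and 100% = thioflavine S control wells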
#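 Material: hepatitis C virus NS3 helicase domain fragment enzyme; measured by: Cy5 fluorescence, 0 and 60 min reads; control set: DMSO and thioflavine S; incubation: 60 min unwinding reaction at 25 °C after ATP addition; read-out basis: % inhibition from 60/0 min fluorescence ratio, DMSO 0%, thioflavine S 100%; repeats: singlicate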
# FID counter: counter-screen for HCV NS3 helicase inhibitors: DNA intercalator displacement; DNA fluorescent intercalator displacement, fluorescence; inhibition, % at 7.9 µM; 290,000 compounds, 0.17% hits; in the data active means inhibition above about 37%;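 further: 0% = vehicle and 100% = reference compound; higher means more ethidium bromide displaced from hairpin DNA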
# GRIN3A LBD mod: NR3A (human) ligand-binding domain modulation. 340,000 compounds, 2.5% hits. Tm shift relative to glycine control, % at 25 µM. NR3A LBD differential scanning fluorimetry, Tm shift; 0% = protein alone, 100% = glycine-bound protein. AID 1259313;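 active means melting temperature shift of at least 10% of the positive control shift, at one fixed dose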
# EBNA-1 inh: blocks EBNA-1 binding to DNA; 300,000 compounds, 0.34% hits; inhibition, % at 14.8 µM; EBNA-1 DNA binding, fluorescence polarization; AID 1950; in the data active means inhibition above about 28%
# ZTA DNA inh: blocks Epstein-Barr virus ZTA, an EBNA-1 counter-screen; ZTA-DNA binding, fluorescence polarization; inhibition, % at 11 µM; 320,000 compounds, 0.15% hits; P03206; in the data active means inhibition above about 33%
# Target sequence (P03206 whole entry, looked up): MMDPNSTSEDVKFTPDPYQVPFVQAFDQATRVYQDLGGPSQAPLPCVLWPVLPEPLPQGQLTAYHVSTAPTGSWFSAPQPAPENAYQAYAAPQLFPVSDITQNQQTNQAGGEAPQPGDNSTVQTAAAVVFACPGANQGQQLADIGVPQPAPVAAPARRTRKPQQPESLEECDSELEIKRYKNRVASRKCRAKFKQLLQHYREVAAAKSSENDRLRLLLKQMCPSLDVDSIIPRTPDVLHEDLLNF
# FGF22 binding: binders of recombinant human FGF22 by thermal shift. Q9HCT0. activity (Tm shift, normalised), % at 9.99 µM. SYPRO orange fluorescence; percent of sucrose octasulfate shift, DMSO zero. 340,000 compounds, 1.5% hits. AID 651658;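 active means mean Tm shift, scaled 0 neutral to 100 positive control, at about 1.3% or above, every replicate too, limit read from the data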
# Target sequence (Q9HCT0 whole entry, looked up): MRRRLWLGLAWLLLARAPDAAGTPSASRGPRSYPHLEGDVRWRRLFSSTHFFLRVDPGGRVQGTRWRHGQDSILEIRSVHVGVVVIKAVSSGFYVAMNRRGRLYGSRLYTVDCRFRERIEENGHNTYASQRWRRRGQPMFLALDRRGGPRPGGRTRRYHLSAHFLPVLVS
# * = called active by the depositor; · = no result shown. In the library only some 3.6% were active in any assay of this set; here they are far more common.
SMILES,NS3 helicase inh,FID counter,GRIN3A LBD mod,EBNA-1 inh,ZTA DNA inh,FGF22 binding
Cc1cccc2c(CCNC(=O)c3ccc([N+](=O)[O-])cc3)c[nH]c12,-4,9,18*,4,14,1
CCOC(=O)c1c(N)sc2c1CCC(CC)C2 (stereo not given),4,-7,0,7,17,·
CC(C)(C)c1cc(NCCCn2ccnc2)n2ncc(-c3ccc(Cl)cc3)c2n1,-77,8,20*,-5,-4,·
CS(=O)(=O)c1ccc2nc(NC(=O)c3ccc(NS(=O)(=O)c4cccc([N+](=O)[O-])c4)cc3)sc2c1,-12,1,16*,14,4,0
CC(C)NC(=O)N(C)C[C@H]1Oc2c(cccc2N(C)C)C(=O)N([C@@H](C)CO)C[C@H]1C,·,·,·,·,·,1
Cc1cccc(CN2CCc3c([nH]c4ccccc34)C2CC(C)C)n1 (stereo not given),-13,-6,-3,7,1,0
O=C(CCC(=O)OCC(=O)c1ccc(Br)cc1)NC1CCCCC1,-6,-28,10*,-17,-1,·
Cc1ccc2c(CN3CCN(S(=O)(=O)/C=C/c4ccccc4)CC3)cc(=O)oc2c1,-17,-19,1,12,18,·
O=C(O)C(=Cc1ccncc1)c1cccc2ccccc12,·,·,·,·,·,43*
COc1ccc(OCC(=O)Nc2ccc(N3CCN(C(=O)c4ccccc4C)CC3)cc2)cc1,-9,-33,18*,6,1,0
COc1ccccc1N1CCN(/N=C/c2cc(OC)c(O)c(OC)c2)CC1,4,-8,10,0,15,0
O=C(COC(=O)CCC1CCCC1)Nc1nc2c(F)c(F)c(F)cc2s1,11,3,22*,7,4,0
O=C(C[C@@H]1C[C@@H]2c3cc(NC(=O)C4CCC4)ccc3O[C@@H]2[C@H](CO)O1)NCc1cccc(F)c1,·,·,·,·,·,-1
Nc1ccc(C(=O)OCc2csc(-c3ccccc3)n2)cc1[N+](=O)[O-],-4,2,29*,-8,-7,·
c1ccc(-c2cc(-c3cc(-c4ccccc4)on3)no2)cc1,·,·,·,·,·,43*
CCc1ccc2c(c1)/C(=C/C(=O)c1cccs1)C(=O)N2,-5,7,-30,-4,7,·
O=C1CCC(c2ccccc2)c2ccccc21 (stereo not given),·,·,1,9,5,0
COc1ccc(CCNC(=O)[C@@]2(Sc3ccc(C)cc3)CC(=O)N(C(C)C)[C@@H]2c2ccc(CO)cc2I)cc1,·,·,·,·,·,1.3*
COc1ccc(S(=O)(=O)N2CCCC2CNC(=O)C(=O)Nc2ccc(F)cc2)cc1 (stereo not given),·,·,11*,2,-14,0
COc1cc(/C=N/NC(=O)c2ccc(O)cc2)ccc1OCC(=O)Nc1cccc([N+](=O)[O-])c1,-1,-6,1,-1,-25,0
COc1ccccc1CNC(=O)C[C@@H]1CC[C@@H]2[C@H](COC[C@H](O)CN2C(=O)Nc2ccc(C(F)(F)F)cc2)O1,·,·,·,·,·,0
O=C(NCCc1cccs1)c1ccc(CS(=O)Cc2cccc(Cl)c2)o1 (stereo not given),·,·,·,·,·,43*
CNC(=O)C[C@@H]1CC[C@@H]2[C@@H](COc3ccc(NC(=O)Nc4cccc(F)c4)cc3C(=O)N2C)O1,·,·,·,·,·,0
CC(=O)Nc1cc2c(cc1C(C)=O)OCCO2,1,-1,13*,7,11,·
CCOC(=O)c1cnc2c(C)cccc2c1NCCCN1CCOCC1,35,55*,1,-9,-11,0
SMILES,NS3 helicase inh,FID counter,GRIN3A LBD mod,EBNA-1 inh,ZTA DNA inh,FGF22 binding
CC(C)NC(=O)Nc1ccc2c(c1)CC(=O)N([C@H](C)CO)C[C@H](C)[C@@H](CN(C)Cc1ccc(Oc3ccccc3)cc1)O2,·,·,·,·,·,0
CCOc1ccccc1C(=O)Nc1ccc(C(=O)c2ccccc2)cc1,-1,-22,1,6,-6,0
O=C(COC(=O)CCc1c[nH]c2ccccc12)NCc1ccc(Cl)cc1,-6,-14,-5,-4,5,0
COCCN1C(=O)CC(NNC(=O)c2ccc(S(=O)(=O)N3CCCC3)cc2)C1=O (stereo not given),-11,-3,-2,12,1,43*
Cc1ccc(S(=O)(=O)N2CC[C@@H]3[C@@H](CO)N(C)c4ccc(-c5ccc(C#N)cc5)cc4[C@@H]32)cc1,·,·,·,·,·,0
O=C(c1ccc(F)cc1)N1CCCCN2[C@H](CO)[C@H](c3ccc(C#CC4(O)CCCC4)cc3)[C@@H]2C1,·,·,·,·,·,0
Cc1cccc(C)c1NC(=O)COC(=O)c1cc(S(=O)(=O)Nc2ccc(Cl)cc2)ccc1O,·,·,8,·,·,·
Cc1csc(NC(=O)Nc2ccc(Cl)cc2)n1,-10,-1,21*,3,12,·
Cc1[nH]n(C(N)=S)c(=O)c1N=Nc1ccccc1C(F)(F)F,2,-7,10*,1,10,0
Cc1ccnc(NC(=O)CN2C(=O)NC(C)(c3ccc4ccccc4c3)C2=O)c1 (stereo not given),·,·,3,·,·,-1
CCN(CC)c1ccc(/C=N/NC(=O)c2cc3ccccc3[nH]2)cc1,-5,-17,14*,-10,0,0
O=C(Nc1cccnc1)c1ccc(COCC(F)(F)F)cc1,-2,-6,11*,4,-1,·
COc1ccc2c3c(n(C)c2c1)[C@@H](CO)N(C(=O)CN1CCOCC1)CC31CN(Cc2ccncc2)C1,·,·,·,·,·,0
Cc1noc(C)c1CSCC(=O)N(C)CC(=O)Nc1ccc(Cl)c(C(F)(F)F)c1,·,·,-2,-10,6,1.9*
COc1ccc(NC(=O)c2cccc(N3C(=O)c4cccc([N+](=O)[O-])c4C3=O)c2)cc1,2,-5,-5,6,6,0
COc1ccc(OC)c(/C=N/n2c(-c3n[nH]c4c3CCC4)n[nH]c2=S)c1,6,-3,14*,12,10,0
O=C(Nc1cc(C(F)(F)F)ccc1Cl)c1ccc(NC(=O)C(F)(F)F)cc1,5,5,28*,4,4,·
CCCC#Cc1cnc2c(c1)C(=O)N([C@@H](C)CO)C[C@H](C)[C@@H](CN(C)C(=O)C1CCOCC1)O2,·,·,·,·,·,0
Cc1ccccc1-c1nnc(SCc2ccc(F)cc2)o1,-2,-4,13*,-11,-4,·
COc1cccc2c(SCC(=O)N/N=C/c3ccc(O)cc3O)cc(C)nc12,-6,2,26*,·,·,3.0*
C[C@@H]1CN([C@H](C)CO)C(=O)c2cc(NC(=O)CCC(F)(F)F)ccc2O[C@@H](C)CCCCO[C@@H]1CN(C)S(=O)(=O)c1cn(C)cn1,·,·,·,·,·,0
CC(=O)Nc1ccc(NC(=O)CSc2nnc(NC(=O)c3ccccc3F)s2)cc1,·,·,·,·,·,1.9*
Nc1cc2c(cc1Cl)-c1ccccc1C2,·,·,3,·,·,0
